Consider four molecules from ChEMBL document CHEMBL4049451, “Exploring the Role of N6-Substituents in Potent Dual Acting 5'-C-Ethyltetrazolyladenosine Derivatives: Synthesis, Binding, Functional Assays, and Antinociceptive Effects in Mice ∇” (J Med Chem, 2017).

Data set [1] concerns the target T1, Adenosine receptor A1 (Homo sapiens) (UniProt P30542).
T1 sequence (whole entry): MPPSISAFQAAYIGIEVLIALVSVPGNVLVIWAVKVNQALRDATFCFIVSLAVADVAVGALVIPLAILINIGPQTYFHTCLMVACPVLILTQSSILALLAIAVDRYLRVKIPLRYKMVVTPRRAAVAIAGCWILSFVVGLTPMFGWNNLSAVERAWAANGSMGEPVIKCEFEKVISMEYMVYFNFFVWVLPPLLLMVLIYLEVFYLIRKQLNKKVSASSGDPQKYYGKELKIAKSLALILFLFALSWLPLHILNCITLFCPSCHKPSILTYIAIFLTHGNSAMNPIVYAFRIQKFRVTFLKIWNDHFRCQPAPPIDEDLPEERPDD
As to the kind of experiment: Agonist activity at recombinant human adenosine A1 receptor expressed in CHO cell membranes assessed as inhibition of forskolin-stimulated adenylyl cyclase activity after 10 mins relative to CCPA. It is filed as functional, cell-based. In outline: (§1)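 hA1 in CHO cell membranes (single high-speed spin, resuspended in 50 mM Tris/HCl pH 7.4, used immediately); agonist inhibition of forskolin-stimulated adenylyl cyclase; efficacy relative to CCPA as reference full agonist (100%). Geometric means with 95% confidence intervals, n = 3.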

For data set [2], the target named is T2, Adenosine receptor A3 (Rattus norvegicus, UniProt P28647).
T2 sequence (P28647 whole entry): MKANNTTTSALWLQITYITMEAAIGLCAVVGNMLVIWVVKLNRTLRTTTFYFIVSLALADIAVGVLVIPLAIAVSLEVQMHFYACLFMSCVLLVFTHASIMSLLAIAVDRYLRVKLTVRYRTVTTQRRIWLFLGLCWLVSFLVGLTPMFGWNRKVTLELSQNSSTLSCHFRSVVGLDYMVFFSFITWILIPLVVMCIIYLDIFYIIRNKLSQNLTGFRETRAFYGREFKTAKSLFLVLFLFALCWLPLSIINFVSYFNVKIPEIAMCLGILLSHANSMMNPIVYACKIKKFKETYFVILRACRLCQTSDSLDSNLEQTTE
Kind of data set: Displacement of [3H]NECA from recombinant rat adenosine A3 receptor expressed in CHO cell membranes after 3 hrs by microbeta scintillation counting. The method, boiled down: (§2)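 CHO membranes with stable human A1, A2A, A3 or rat A3 (1000g then 100 000g spin, stored -80 °C). Competition: hA1 1 nM [3H]CCPA, nonspecific with 1 mM theophylline; hA2A 10 nM [3H]NECA; hA3 1 nM [3H]HEMADO; rA3 30 nM [3H]NECA; latter three nonspecific with 100 μM R-PIA.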
On the technique in general: In a radioligand displacement assay an active substance lowers the binding of a labelled ligand.

Data set [3] addresses T3, Adenosine receptor A1 (Homo sapiens, UniProt P30542).
T3 sequence (P30542 whole entry): T1 sequence (whole entry)
As to the kind of experiment: Agonist activity at recombinant human adenosine A1 receptor expressed in CHO cell membranes assessed as inhibition of forskolin-stimulated adenylyl cyclase activity after 10 mins in presence of [alpha-32P]ATP. It is filed as functional, cell-based. The method, boiled down:
as §1

The species named for data set [4] is Homo sapiens. Kind of data set: Selectivity ratio of Ki for recombinant human adenosine A2A receptor expressed in CHO cell membranes to Ki for recombinant human adenosine A1 receptor expressed in CHO cell membranes. It is filed as cell-based. In outline:
as §2

The species entered for data set [5] is Homo sapiens. Kind of data set: Selectivity ratio of Ki for recombinant human adenosine A2A receptor expressed in CHO cell membranes to Ki for recombinant human adenosine A3 receptor expressed in CHO cell membranes. It is filed as cell-based. The method, boiled down:
as §2

Data set [6] has as its target Adenosine receptors; A1 & A3 (Homo sapiens) (UniProt P30542+P0DMS8). Kind of data set: Selectivity ratio of Ki for recombinant human adenosine A3 receptor expressed in CHO cell membranes to Ki for recombinant human adenosine A1 receptor expressed in CHO cell membranes. It is filed as cell-based. The method, boiled down: as §2
Data set [7] concerns the target T4, Adenosine receptor A2b (Homo sapiens, UniProt P29275).
T4 sequence (P29275 whole entry): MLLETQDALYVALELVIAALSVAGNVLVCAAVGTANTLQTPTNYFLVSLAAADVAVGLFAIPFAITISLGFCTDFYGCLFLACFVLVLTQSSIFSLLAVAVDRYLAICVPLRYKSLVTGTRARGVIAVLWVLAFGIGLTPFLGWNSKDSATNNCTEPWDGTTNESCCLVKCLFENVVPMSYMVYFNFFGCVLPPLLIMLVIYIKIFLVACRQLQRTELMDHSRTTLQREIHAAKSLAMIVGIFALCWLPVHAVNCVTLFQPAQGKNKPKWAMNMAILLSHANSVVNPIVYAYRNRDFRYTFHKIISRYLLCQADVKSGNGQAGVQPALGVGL
Kind of data set: Agonist activity at recombinant human adenosine A2B receptor expressed in CHO cell membranes assessed as stimulation of adenylyl cyclase activity by [alpha-32P]ATP assay. It is filed as functional, cell-based. The method, boiled down:
(§3)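 hA2A or hA2B in CHO cell membranes (one high-speed spin, pellet in 50 mM Tris/HCl pH 7.4, used immediately); agonist stimulation of adenylyl cyclase gives EC50; partial agonism judged as efficacy against 100 μM NECA as full agonist. Geometric means, 95% confidence intervals, n = 3.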

In data set [8] the target is T5, Adenosine receptor A2a (Homo sapiens, UniProt P29274). Kind of data set: Agonist activity at recombinant human adenosine A2A receptor expressed in CHO cell membranes assessed as stimulation of adenylyl cyclase activity by [alpha-32P]ATP assay. It is filed as functional, cell-based. In outline:
as §3

Data set [9] concerns the target T3, Adenosine receptor A1. As to the kind of experiment: Displacement of [3H]CCPA from recombinant human adenosine A1 receptor expressed in CHO cell membranes after 3 hrs by microbeta scintillation counting. In outline: as §2
The target in data set [10] is T6, Adenosine receptor A3 (Homo sapiens, UniProt P0DMS8).
T6 sequence (P0DMS8 whole entry): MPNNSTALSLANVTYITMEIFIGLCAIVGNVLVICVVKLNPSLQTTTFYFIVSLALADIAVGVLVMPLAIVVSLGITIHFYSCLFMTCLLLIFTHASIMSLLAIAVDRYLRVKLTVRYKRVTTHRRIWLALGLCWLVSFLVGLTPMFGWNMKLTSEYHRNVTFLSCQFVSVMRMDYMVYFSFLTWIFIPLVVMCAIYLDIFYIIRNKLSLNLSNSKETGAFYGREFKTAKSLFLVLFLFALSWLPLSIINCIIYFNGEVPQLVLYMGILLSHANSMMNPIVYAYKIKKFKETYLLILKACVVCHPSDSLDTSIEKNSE
As to the kind of experiment: Antagonist activity at recombinant human adenosine A3 receptor expressed in CHO cell membranes assessed as reversal of NECA-mediated inhibition of adenylyl cyclase activity after 10 mins by [alpha-32P]ATP assay. It is filed as functional, cell-based.

Data set [11] addresses T6, Adenosine receptor A3. As to the kind of experiment: Displacement of [3H]HEMADO from recombinant human adenosine […] receptor expressed in CHO cell membranes after 3 hrs by microbeta scintillation counting. In outline: as §2
Data set [12] has as its target T7, Adenosine receptor A2b (Homo sapiens) (UniProt P29275).
T7 sequence (whole entry): T4 sequence (P29275 whole entry)
As to the kind of experiment: Partial agonist activity at recombinant human adenosine A2B receptor expressed in CHO cell membranes assessed as stimulation of adenylyl cyclase activity by [alpha-32P]ATP assay relative to NECA. It is filed as functional, cell-based. The method, boiled down: as §3

Data set [13] concerns the target T5, Adenosine receptor A2a. As to the kind of experiment: Displacement of [3H]NECA from recombinant human adenosine A2A receptor expressed in CHO cell membranes after 3 hrs by microbeta scintillation counting. The method, boiled down: as §2
The target in data set [14] is T5, Adenosine receptor A2a. As to the kind of experiment: Agonist activity at recombinant human adenosine A2A receptor expressed in CHO cell membranes assessed as stimulation of adenylyl cyclase activity relative to NECA. It is filed as functional, cell-based. In outline:
as §3

The nature of data set [15]: Selectivity ratio of Ki for recombinant rat adenosine A3 receptor expressed in CHO cell membranes to Ki for recombinant human adenosine A3 receptor expressed in CHO cell membranes. It is filed as cell-based. In outline:
as §2

A short description of data set [16]: Lipophilicity, log P of the compound. It is filed as physicochemical. As to conditions: octanol/water.
Data set [17] deals with Mus musculus. As to the kind of experiment: Antinociceptive activity in formalin induced nociceptive mouse model assessed as reduction in late nociceptive behavior administered via ip 10 mins prior to formalin induction measured for 15 to 60 mins. It is filed as functional, organism-based. In outline:
(§4)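 Mice, randomized, n = 8–10 per group; ip compound or vehicle (10% DMSO in 0.9% NaCl) 10 min before formalin (1.25% in saline, 30 μL) into dorsal hind paw. Lifting, licking, shaking, flinching timed every 5 min for 60 min; phase 1 0–7 min, phase 2 15–60 min; mean ± SEM.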

The target of data set [18] is T7, Adenosine receptor A2b (Homo sapiens). As to the kind of experiment: Agonist activity at recombinant human adenosine A2B receptor expressed in CHO cell membranes assessed as stimulation of adenylyl cyclase activity relative to NECA. It is filed as functional, cell-based. In outline:
as §3

In data set [19] the test system is Mus musculus. Kind of data set: Antinociceptive activity in formalin induced nociceptive mouse model at 1 mg/kg, ip administered 10 mins prior to formalin induction measured up to 60 mins. It is filed as functional, organism-based. In outline:
as §4

Data set [20] deals with Mus musculus. Kind of data set: Antinociceptive activity in formalin induced nociceptive mouse model assessed as reduction in nociceptive behavior at 0.5 mg/kg, ip administered 10 mins prior to formalin induction measured up to 7 mins. It is filed as functional, organism-based. In outline:
as §4

Data set [21] has as its system Mus musculus. Kind of data set: Antinociceptive activity in formalin induced nociceptive mouse model assessed as reduction in nociceptive behavior at 1 mg/kg, ip administered 10 mins prior to formalin induction measured for 15 to 60 mins in presence of adenosine A3 agonist 2Cl-IBMECA. It is filed as functional, organism-based. In outline:
as §4

For data set [22], the system named is Mus musculus. Kind of data set: Antinociceptive activity in formalin induced nociceptive mouse model assessed as reduction in nociceptive behavior at 0.5 mg/kg, ip administered 10 mins prior to formalin induction measured for 15 to 60 mins. It is filed as functional, organism-based. The method, boiled down:
as §4

The subject of data set [23] is Mus musculus. Kind of data set: Antinociceptive activity in formalin induced nociceptive mouse model assessed as reduction in nociceptive behavior at 1 mg/kg, ip administered 10 mins prior to formalin induction measured up to 7 mins in presence of adenosine A3 agonist 2Cl-IBMECA. It is filed as functional, organism-based. The method, boiled down:
as §4

Activity calls are given as the source filed them. The rule behind the calls is not given here.

T5 sequence (P29274 whole entry): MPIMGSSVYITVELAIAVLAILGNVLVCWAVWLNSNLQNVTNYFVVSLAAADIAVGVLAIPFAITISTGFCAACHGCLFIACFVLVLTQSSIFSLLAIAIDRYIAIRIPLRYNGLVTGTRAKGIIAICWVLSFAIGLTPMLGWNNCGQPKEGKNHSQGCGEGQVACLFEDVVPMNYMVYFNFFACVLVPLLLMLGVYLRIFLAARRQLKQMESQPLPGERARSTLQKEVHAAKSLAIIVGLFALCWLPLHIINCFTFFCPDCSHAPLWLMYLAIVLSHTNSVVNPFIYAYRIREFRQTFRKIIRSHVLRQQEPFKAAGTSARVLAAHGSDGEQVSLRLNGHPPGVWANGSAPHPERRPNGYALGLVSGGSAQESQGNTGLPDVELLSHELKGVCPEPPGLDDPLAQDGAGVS

As a reminder, the Ki is a measure of affinity in units of concentration, obtained from inhibition or displacement. Broadly, the EC50 is the concentration needed to bring the measured effect to its halfway point. In the case of `CCn1nnc([C@H]2O[C@@H](n3cnc4c(NCC5CC5)ncnc43)[C@H](O)[C@@H]2O)n1`, the Efficacy in data set [1] and in data set [14] was over 90% in each case. Further, the Ki in data set [2] worked out at 65.2 nM; in [9] it was 0.438 nM; in [11], 0.575 nM; in data set [13] it was 112 nM. Moreover, the EC50 in [3] turned out to be 7.73 nM; in [7], 637 nM; in data set [8] it was 16.6 nM; in data set [10], 3.53 nM. For the same molecule, the Ratio Ki in data set [4] was 256; in [5], 196; in data set [6], 1.3; in [15], 110 to 114. Moreover, the Activity in data set [12] came out at 81%.
What is called logP is a log measure of how a compound divides between an organic and an aqueous phase. Read a high logP as higher lipophilicity. Take `CCn1nnc([C@H]2O[C@@H](n3cnc4c(NCc5cccc(Cl)c5)ncnc43)[C@H](O)[C@@H]2O)n1`: the Efficacy in data set [1], in data set [14] and in data set [18] was over 90% in each case. Also, the inhibition constant (Ki) in [2] is 2.69 nM; in [9], 1.41 nM; in data set [11] it was 0.386 nM; in [13], 29.8 nM. In addition, the 50% effective concentration (EC50) was determined as 58.5 nM in data set [3], 592 nM in [7], 6.71 nM in [8] and 2.2 nM in data set [10]. Moreover, the Ratio Ki in data set [4] was found to be 21; in [5], 77; in [6], 0.27; in data set [15] it was 6.9. The same molecule came in with a logP in data set [16] of 2.57. Further, the Activity entry in [17] is “Dose-dependent effect”.
`CCn1nnc([C@H]2O[C@@H](n3cnc4c(NCc5cccc(I)c5)nc(Cl)nc43)[C@H](O)[C@@H]2O)n1`: the inhibitory constant (Ki) in data set [2] is 2.53 nM. Further, the outcome in [19] was inactive. This molecule came in with a logP in data set [16] of 4.06.
In the case of `O[C@@H]1[C@H](O)[C@@H](CCl)O[C@H]1n1cnc2c(NC3C[C@@H]4CC[C@@H]3C4)ncnc21` (mixture of isomers), the result in data set [20] and in data set [22] was inactive. Further, the result in data set [21] and in [23] was Active.
